In brackets after ≈: the same amount, converted by molar mass.
Key:
[1] = test system: HUVEC; assay: Antiinflammatory activity against TNF-alpha-induced ICAM1 protein expression in HUVEC at maximum tolerated dose pretreated for 2 hrs before TNFalpha challenge measured after 16 hrs by whole cell ELISA; type: functional, Homo sapiens
Method in brief: (§1)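 Primary umbilical cord endothelial cells were pre-incubated 2 h with or without compound, then TNF-α (10 ng/mL) for 16 h (ICAM-1, VCAM-1) or 4 h (E-selectin). Whole-cell ELISA: glutaraldehyde fixation, milk block, primary antibody overnight at 4 °C, peroxidase secondary, OPD substrate, A490. IC50 read from %inhibition vs log concentration plots of three independent experiments. Single-level values were taken at the highest concentration giving >95% viability (MTT, 24 h).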

[2] = Cytotoxicity against HUVEC assessed as maximum tolerated dose for >95% cell viability after 24 hrs by MTT assay; type: cell-based; conditions: human, HUVEC cells; read-out: MTD
Method in brief: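 Primary human umbilical vein endothelial cells (mild trypsinization), grown in M-199 with 15% heat-inactivated FCS, endothelial cell growth factor and heparin, 5% CO2. Cells attached overnight, then exposed to compounds or DMSO (0.25%) for 24 h; MTT (5 mg/mL in PBS) 4 h, formazan dissolved in DMSO, absorbance 570 nm. Also checked by trypan blue exclusion. Value is highest concentration giving >95% viability; ≥3 experiments in triplicate.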

[3] = test system: HUVEC; assay: Antiinflammatory activity against TNF-alpha-induced ICAM1 protein expression in HUVEC pretreated for 2 hrs before TNFalpha challenge measured after 16 hrs by whole cell ELISA; type: functional, cell-based; conditions: Homo sapiens; method in brief: as §1
[4] = Antiinflammatory activity against TNF-alpha-induced VCAM-1 protein expression in HUVEC by ELISA

| Structure (SMILES) | inhibition (INH) [1] | MNTC at 24 h [2] | IC50 [3] | IC50 [4] |
| --- | --- | --- | --- | --- |
| CCCOC(=S)/C=C/c1ccccc1 [PROPYL THIONOCINNAMATE] | 75% | 80 µg/mL | 50 µg/mL (≈ 242 µM) |  |
| COc1cc(CCC(=O)SCc2ccccc2)cc(OC)c1OC | 45% | 60 µg/mL |  |  |
| CCSC(=O)/C=C/c1cc(OC)c(OC)c(OC)c1 | 65% | 30 µg/mL | 25 µg/mL (≈ 88.5 µM) |  |
| CCCCCCCCSC(=O)/C=C/c1cc(OC)ccc1OC | 30% | 50 µg/mL |  |  |
| CCOC(=O)/C=C/c1cc(OC)c(OC)c(OC)c1 | 90% | 50 µg/mL | 25 µg/mL (≈ 93.9 µM) |  |
| CCOC(=S)/C=C/c1cc(OC)ccc1OC | 80% | 25 µg/mL | 15 µg/mL (≈ 59.4 µM) |  |
| O=C(/C=C/c1ccccc1)SCc1ccccc1 [BENZYL THIOCINNAMATE] | 40% | 60 µg/mL |  |  |
| COc1ccc(CCC(=O)OC(C)C)cc1OC | 30% | 110 µg/mL |  |  |
| CC(C)OC(=S)/C=C/c1ccccc1 [ISOPROPYL THIONOCINNAMATE] | 80% | 35 µg/mL | 20 µg/mL (≈ 96.9 µM) |  |
| COc1cccc(/C=C/C(=O)OC(C)C)c1O | 30% | 120 µg/mL |  |  |
| CCCOC(=S)/C=C/c1cc(OC)ccc1OC | 70% | 40 µg/mL | 25 µg/mL (≈ 93.9 µM) |  |
| CCCCCCCCSC(=O)CCc1cc(OC)c(OC)c(OC)c1 | 40% | 80 µg/mL |  |  |
| CCCOC(=S)/C=C/c1cc(OC)c(OC)c(OC)c1 | 80% | 30 µg/mL | 17 µg/mL (≈ 57.4 µM) |  |
| CCOC(=S)/C=C/c1ccccc1 [ETHYL THIONOCINNAMATE] | 90% | 50 µg/mL | 22 µg/mL (≈ 114 µM) |  |
| CCCSC(=O)/C=C/c1cc(OC)ccc1OC | 55% | 50 µg/mL | 45 µg/mL (≈ 169 µM) |  |
| CCSC(=O)/C=C/c1ccccc1 [ETHYL THIOCINNAMATE] | 55% | 50 µg/mL | 47 µg/mL (≈ 244 µM) |  |
| Nc1ccc(O)c(C(=O)O)c1 [MESALAMINE] |  |  |  | 16 mM |
| CCCCCCCCSC(=O)/C=C/c1cc(OC)c(OC)c(OC)c1 | 46% | 70 µg/mL |  |  |
| COc1ccc(OC)c(/C=C/C(=O)Oc2ccccc2)c1 | 30% | 60 µg/mL |  |  |
| CCCCOC(=O)/C=C/c1ccccc1 [BUTYL CINNAMATE] | 55% | 140 µg/mL | 125 µg/mL (≈ 612 µM) |  |
| CCOC(=O)/C=C/c1ccccc1 [ETHYL CINNAMATE] | 85% | 130 µg/mL | 95 µg/mL (≈ 539 µM) |  |
| COc1ccc(OC)c(/C=C/C(=O)SCc2ccccc2)c1 | 50% | 60 µg/mL | 60 µg/mL (≈ 191 µM) |  |

— ChEMBL document CHEMBL1909575, “Novel natural product-based cinnamates and their thio and thiono analogs as potent inhibitors of cell adhesion molecules on human endothelial cells” (Eur J Med Chem, 2011)
